Assay results as given in ChEMBL document CHEMBL4251619, “A new family of densely functionalized fused-benzoquinones as potent human protein kinase CK2 inhibitors” (Eur J Med Chem, 2018).
The source made the active and inactive calls. No cut-off for these calls is given here.

Key:
[1] = biological target: T1, Casein kinase II alpha/beta (Homo sapiens, UniProt P68400); test: Inhibition of human CK2-alpha/beta expressed in Escherichia coli BL21(DE3) using RRRDDDSDDD peptide as substrate after 15 mins by capillary electrophoresis method
MCF7 [2] = test: Cytotoxicity against human MCF7 cells assessed as inhibition of cell viability at 10 uM after 48 hrs by MTT assay; format: functional, cell-based
Outline: (§1)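 MCF-7 cells grown in RPMI 1640 with GlutaMax and 10% FCS. Seeded at 1 x 10^5 cells/well and left overnight, then given fresh medium with inhibitor at 10 or 100 µM; 1% DMSO as control. After 48 h at 37 °C, 5% CO₂, MTT was added (0.5 mg/mL final) for 2 h. Formazan dissolved in DMSO and read at 570 nm against 630 nm reference. Triplicates, three independent experiments, mean ± SD.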

MCF7 [3] = test: Cytotoxicity against human MCF7 cells assessed as inhibition of cell viability at 100 uM after 48 hrs by MTT assay relative to control; format: functional; details: MCF7, 48 h; outline: as §1
[4] = biological target: T1, Casein kinase II alpha/beta; test: ATP-competitive inhibition of human CK2-alpha/beta expressed in Escherichia coli BL21(DE3) using RRRDDDSDDD peptide as substrate after 15 mins in presence of varying levels of ATP by capillary electrophoresis method
Casein kinase 2 = Casein kinase 2 (Homo sapiens, UniProt P67870+P68400+P19784+Q8NEV1); test: Inhibition of CK2 (unknown origin); format: protein assay

SMILES: CCCCCCCCCCCC1=C(O)C(=O)C2=C(OC(N)=C(C#N)C2c2ccc3c(c2)OCO3)C1=O (stereo unspecified)
- IC50 [1]: 1940 nM

SMILES: CCCCCCCCCCCC1=C(O)C(=O)C2=C(OC(N)=C(C#N)C2c2ccc(OC)cc2)C1=O (stereo unspecified)
- IC50 [1]: 840 nM
- inhibition (MCF7 [2]): inactive
- inhibition at 100 µM (MCF7 [3]): 55%

SMILES: CCCCCCCCCCCC1=C(O)C(=O)C2=C(OC(N)=C(C#N)C2CCCCCC)C1=O (stereo unspecified)
- IC50 [1]: 3710 nM

SMILES: CCCCCCCCCCCC1=C(O)C(=O)C2=C(OC(N)=C(C#N)C2c2ccc([N+](=O)[O-])cc2)C1=O (stereo unspecified)
- IC50 [1]: 220 nM
- inhibition (MCF7 [2]): inactive
- inhibition at 100 µM (MCF7 [3]): 90%

SMILES: CCCCCCCCCCCC1=C(O)C(=O)C2=C(OC(N)=C(C#N)C2c2ccco2)C1=O (stereo unspecified)
- IC50 [1]: 720 nM

SMILES: CCCCCCCCCCCC1=C(O)C(=O)C2=C(OC(N)=C(C#N)C2c2ccc(C(=O)O)cc2)C1=O (stereo unspecified)
- IC50 [1]: 1360 nM

SMILES: CCCCCCCCCCCC1=C(O)C(=O)C2=C(OC(N)=C(C#N)C2c2ccccc2)C1=O (stereo unspecified)
- IC50 [1]: 570 nM
- inhibition (MCF7 [2]): inactive
- inhibition at 100 µM (MCF7 [3]): 50%
- Ki [4]: 390 nM

SMILES: CCCCCCCCCCCC1=C(O)C(=O)C2=C(OC(N)=C(C#N)C2c2cccc(F)c2)C1=O (stereo unspecified)
- IC50 [1]: 996 nM
- inhibition (MCF7 [2]): inactive
- inhibition at 100 µM (MCF7 [3]): 60%

SMILES: CCCCCCCCCCCC1=C(O)C(=O)C2=C(OC(N)=C(C#N)C2c2ccc(Cl)cc2)C1=O (stereo unspecified)
- IC50 [1]: 900 nM
- inhibition (MCF7 [2]): inactive
- IC50 (Casein kinase 2): < 1000 nM

SMILES: CCCCCCCCC1=C(O)C(=O)C2=C(OC(N)=C(C#N)C2c2ccc([N+](=O)[O-])cc2)C1=O (stereo unspecified)
- IC50 [1]: 1990 nM

SMILES: CCCCCCCCCCCC1=C(O)C(=O)C2=C(OC(N)=C(C#N)C2c2ccncc2)C1=O (stereo unspecified)
- IC50 [1]: 1440 nM

SMILES: CCCCCCCCCCCC1=C(O)C(=O)C2=C(OC(N)=C(C#N)C2c2cccc([N+](=O)[O-])c2)C1=O (stereo unspecified)
- IC50 [1]: 890 nM
- inhibition (MCF7 [2]): inactive
- inhibition at 100 µM (MCF7 [3]): 65%

SMILES: CCCCCCCCCCCC1=C(O)C(=O)C2=C(OC(N)=C(C#N)C2c2cccnc2)C1=O (stereo unspecified)
- IC50 [1]: 1380 nM
